From ChEMBL document CHEMBL2331093, “Synthesis and biological evaluation of novel propargyl amines as potential fluorine-18 labeled radioligands for detection of MAO-B activity” (Bioorg Med Chem, 2013)
pIC50: −log10 of the molar value.

Columns and labels:
[1] = Drug uptake in human thalamus at 4 MBq/200 ml after 90 mins by in vitro autoradiography in presence of MAO-A ligand pirlindole; type: ADME, tissue-based; conditions: 1.5 h
Outline: (§1)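 In vitro autoradiography with the fluorine-18 labeled radioligand on human postmortem brain tissue sections.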

Brain = assay: Drug uptake in cynomolgus monkey brain at 168 MBq, iv by PET imaging; type: ADME, organism-based, Macaca fascicularis; conditions: in vivo
Outline: (§2)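 PET brain imaging in a cynomolgus monkey after injection of the fluorine-18 labeled radioligand; regional radioactivity uptake expressed as %SUV over time post injection.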

[2] = Metabolic stability in cynomolgus monkey plasma assessed as parent compound at 168 MBq, iv after 120 mins by HPLC analysis; type: ADME, organism-based, Macaca fascicularis; conditions: read-out: Stability
[3] = Drug uptake in human putamen at 4 MBq/200 ml after 90 mins by in vitro autoradiography in presence of MAO-B inhibitor L-deprenyl; type: ADME, tissue-based; conditions: 1.5 h; outline: as §1
Plasma [4] = assay: Metabolic stability in cynomolgus monkey plasma assessed as metabolite M5 retention time at 168 MBq, iv by HPLC analysis; type: ADME, organism-based, Macaca fascicularis; conditions: in vivo
[5] = Drug uptake in human caudate nucleus at 4 MBq/200 ml after 90 mins by in vitro autoradiography; type: ADME, tissue-based; conditions: 1.5 h; outline: as §1
[6] = Drug uptake in human caudate nucleus at 4 MBq/200 ml after 90 mins by in vitro autoradiography in presence of MAO-B inhibitor rasagiline; type: ADME, tissue-based; conditions: 1.5 h; outline: as §1
Plasma [7] = assay: Metabolic stability in cynomolgus monkey plasma assessed as metabolite M2 retention time at 168 MBq, iv by HPLC analysis; type: ADME, organism-based, Macaca fascicularis; conditions: in vivo
[8] = Drug uptake in human putamen at 4 MBq/200 ml after 90 mins by in vitro autoradiography in presence of MAO-B inhibitor rasagiline; type: ADME, tissue-based; conditions: 1.5 h; outline: as §1
[9] = Drug uptake in human hippocampus at 4 MBq/200 ml after 90 mins by in vitro autoradiography; type: ADME, tissue-based; conditions: 1.5 h; outline: as §1
[10] = Drug uptake in cynomolgus monkey cortex at 168 MBq, iv by PET imaging; type: ADME, organism-based, Macaca fascicularis; conditions: in vivo; outline: as §2
[11] = Drug uptake in human hippocampus at 4 MBq/200 ml after 90 mins by in vitro autoradiography in presence of MAO-A ligand pirlindole; type: ADME, tissue-based; conditions: 1.5 h; outline: as §1
Thalamus = assay: Drug uptake in cynomolgus monkey thalamus at 168 MBq, iv by PET imaging; type: ADME, organism-based, Macaca fascicularis; conditions: in vivo; outline: as §2
[12] = Drug uptake in human thalamus at 4 MBq/200 ml after 90 mins by in vitro autoradiography in presence of MAO-B inhibitor rasagiline; type: ADME, tissue-based; conditions: 1.5 h; outline: as §1
Plasma [13] = assay: Metabolic stability in cynomolgus monkey plasma assessed as metabolite M3 retention time at 168 MBq, iv by HPLC analysis; type: ADME, organism-based, Macaca fascicularis; conditions: in vivo
[14] = Drug uptake in human thalamus at 4 MBq/200 ml after 90 mins by in vitro autoradiography in presence of MAO-B inhibitor L-deprenyl; type: ADME, tissue-based; conditions: 1.5 h; outline: as §1
[15] = Drug uptake in human putamen at 4 MBq/200 ml after 90 mins by in vitro autoradiography in presence of MAO-A ligand pirlindole; type: ADME, tissue-based; conditions: 1.5 h; outline: as §1
[16] = Drug uptake in human putamen at 4 MBq/200 ml after 90 mins by in vitro autoradiography; type: ADME, tissue-based; conditions: 1.5 h; outline: as §1
[17] = Metabolic stability in cynomolgus monkey plasma assessed as parent compound at 168 MBq, iv after 45 mins by HPLC analysis; type: ADME, organism-based, Macaca fascicularis; conditions: read-out: Stability
Plasma [18] = assay: Metabolic stability in cynomolgus monkey plasma assessed as metabolite M4 retention time at 168 MBq, iv by HPLC analysis; type: ADME, organism-based, Macaca fascicularis; conditions: in vivo
[19] = Drug uptake in cynomolgus monkey striatum at 168 MBq, iv by PET imaging; type: ADME, organism-based, Macaca fascicularis; conditions: in vivo; outline: as §2
[20] = Drug uptake in human hippocampus at 4 MBq/200 ml after 90 mins by in vitro autoradiography in presence of MAO-B inhibitor rasagiline; type: ADME, tissue-based; conditions: 1.5 h; outline: as §1
Plasma [21] = assay: Metabolic stability in cynomolgus monkey plasma assessed as metabolite M1 retention time at 168 MBq, iv by HPLC analysis; type: ADME, organism-based, Macaca fascicularis; conditions: in vivo
[22] = Drug uptake in human caudate nucleus at 4 MBq/200 ml after 90 mins by in vitro autoradiography in presence of MAO-B inhibitor L-deprenyl; type: ADME, tissue-based; conditions: 1.5 h; outline: as §1
[23] = Drug uptake in cynomolgus monkey cerebellum at 168 MBq, iv by PET imaging; type: ADME, organism-based, Macaca fascicularis; conditions: in vivo; outline: as §2
[24] = Drug uptake in human thalamus at 4 MBq/200 ml after 90 mins by in vitro autoradiography; type: ADME, tissue-based; conditions: 1.5 h; outline: as §1
[25] = Drug uptake in human hippocampus at 4 MBq/200 ml after 90 mins by in vitro autoradiography in presence of MAO-B inhibitor L-deprenyl; type: ADME, tissue-based; conditions: 1.5 h; outline: as §1
[26] = Drug uptake in human caudate nucleus at 4 MBq/200 ml after 90 mins by in vitro autoradiography in presence of MAO-A ligand pirlindole; type: ADME, tissue-based; conditions: 1.5 h; outline: as §1
[27] = Drug uptake in human basal ganglia at 4 MBq/200 ml after 90 mins by in vitro autoradiography; type: ADME; conditions: 1.5 h; outline: as §1
Cortex [28] = assay: Drug uptake in human cortex at 4 MBq/200 ml after 90 mins by in vitro autoradiography in presence of MAO-B inhibitor rasagiline; type: ADME, tissue-based; conditions: 1.5 h; outline: as §1
Cortex [29] = assay: Drug uptake in human cortex at 4 MBq/200 ml after 90 mins by in vitro autoradiography; type: ADME, tissue-based; conditions: 1.5 h; outline: as §1
[30] = Drug uptake in human basal ganglia at 4 MBq/200 ml after 90 mins by in vitro autoradiography in presence of MAO-B inhibitor L-deprenyl; type: ADME; conditions: 1.5 h; outline: as §1
[31] = Drug uptake in human basal ganglia at 4 MBq/200 ml after 90 mins by in vitro autoradiography in presence of MAO-B inhibitor rasagiline; type: ADME; conditions: 1.5 h; outline: as §1
Cortex [32] = assay: Drug uptake in human cortex at 4 MBq/200 ml after 90 mins by in vitro autoradiography in presence of MAO-B inhibitor L-deprenyl; type: ADME, tissue-based; conditions: 1.5 h; outline: as §1
[33] = Drug uptake in human basal ganglia at 4 MBq/200 ml after 90 mins by in vitro autoradiography in presence of MAO-A ligand pirlindole; type: ADME; conditions: 1.5 h; outline: as §1
Cortex [34] = assay: Drug uptake in human cortex at 4 MBq/200 ml after 90 mins by in vitro autoradiography in presence of MAO-A ligand pirlindole; type: ADME, tissue-based; conditions: 1.5 h; outline: as §1
[35] = Stability of the compound in PBS buffer at pH 7.4 up to 150 mins; type: physicochemical; conditions: pH 7.4, 2.5 h
[36] = target: T1, Amine oxidase [flavin-containing] B (Homo sapiens, UniProt P27338); assay: Inhibition of recombinant human MAO-B assessed as inhibition of kynuramine oxidation by spectrophotometry
T1 sequence (P27338 whole entry): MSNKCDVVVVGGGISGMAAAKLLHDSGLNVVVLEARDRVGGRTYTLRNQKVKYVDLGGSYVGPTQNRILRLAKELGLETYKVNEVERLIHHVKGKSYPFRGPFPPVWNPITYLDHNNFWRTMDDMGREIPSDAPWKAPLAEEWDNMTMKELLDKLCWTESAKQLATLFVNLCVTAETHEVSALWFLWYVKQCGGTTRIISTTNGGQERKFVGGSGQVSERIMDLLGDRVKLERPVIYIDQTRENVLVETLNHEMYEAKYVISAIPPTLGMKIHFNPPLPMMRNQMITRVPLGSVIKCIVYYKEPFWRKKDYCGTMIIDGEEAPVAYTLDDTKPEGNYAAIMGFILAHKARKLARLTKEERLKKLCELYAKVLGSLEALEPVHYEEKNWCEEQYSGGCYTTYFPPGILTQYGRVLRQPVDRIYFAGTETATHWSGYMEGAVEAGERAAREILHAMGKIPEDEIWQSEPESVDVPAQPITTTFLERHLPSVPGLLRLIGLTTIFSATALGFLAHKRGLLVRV

[37] = target: T2, Amine oxidase [flavin-containing] A (Homo sapiens, UniProt P21397); assay: Inhibition of recombinant human MAO-A assessed as inhibition of kynuramine oxidation by spectrophotometry
T2 sequence (P21397 whole entry): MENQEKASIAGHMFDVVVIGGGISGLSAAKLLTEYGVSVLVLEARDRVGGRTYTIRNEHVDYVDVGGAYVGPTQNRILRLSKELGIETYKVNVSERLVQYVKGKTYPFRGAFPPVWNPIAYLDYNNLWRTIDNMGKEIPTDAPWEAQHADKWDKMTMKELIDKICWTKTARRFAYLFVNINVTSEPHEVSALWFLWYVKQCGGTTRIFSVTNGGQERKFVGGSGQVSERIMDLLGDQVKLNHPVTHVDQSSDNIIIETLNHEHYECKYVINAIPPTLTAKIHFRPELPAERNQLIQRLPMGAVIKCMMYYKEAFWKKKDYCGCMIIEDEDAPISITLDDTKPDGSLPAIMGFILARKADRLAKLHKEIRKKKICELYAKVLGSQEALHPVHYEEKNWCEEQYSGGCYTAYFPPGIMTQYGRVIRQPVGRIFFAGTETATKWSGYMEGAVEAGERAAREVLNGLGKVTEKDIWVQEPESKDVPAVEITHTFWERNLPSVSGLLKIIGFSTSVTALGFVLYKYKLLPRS

Structure (SMILES): C#CCN(C)[C@H](C[18F])CC(C)C
- Drug uptake [1]: Active
- SUV (Brain): 250%
- remaining at 2 h [2]: 12%
- Drug uptake [3]: Not Active
- Retention_time (Plasma [4]): 6.2 min
- Drug uptake [5]: Active
- Drug uptake [6]: Not Active
- Retention_time (Plasma [7]): 3.4 min
- Drug uptake [8]: Not Active
- Drug uptake [9]: Active
- Drug uptake [10]: Not Active
- Drug uptake [11]: Active
- Drug uptake (Thalamus): Active
- Drug uptake [12]: Not Active
- Retention_time (Plasma [13]): 3.7 min
- Drug uptake [14]: Not Active
- Drug uptake [15]: Active
- Drug uptake [16]: Active
- remaining at 0.75 h [17]: 20%
- Retention_time (Plasma [18]): 4.2 min
- Drug uptake [19]: Active
- Drug uptake [20]: Not Active
- Retention_time (Plasma [21]): 2 min
- Drug uptake [22]: Not Active
- Drug uptake [23]: Not Active
- Drug uptake [24]: Active
- Drug uptake [25]: Not Active
- Drug uptake [26]: Active

Structure (SMILES): C#CCN(C)[C@H](C[18F])Cc1ccco1
- Drug uptake [1]: Active
- Drug uptake [27]: Active
- Drug uptake (Cortex [28]): Not Active
- Drug uptake (Cortex [29]): Active
- Drug uptake [9]: Active
- Drug uptake [11]: Active
- Drug uptake [30]: Not Active
- Drug uptake [12]: Not Active
- Drug uptake [14]: Not Active
- Drug uptake [31]: Not Active
- Drug uptake (Cortex [32]): Not Active
- Drug uptake [33]: Active
- Drug uptake (Cortex [34]): Active
- Drug uptake [20]: Not Active
- Drug uptake [24]: Active
- Drug uptake [25]: Not Active

Structure (SMILES): C#CCN(C)[C@H](C[19F])Cc1ccco1
- Stability [35]: Stable

Structure (SMILES): C#CCN(C)[C@H](C[19F])CC(C)C
- Stability [35]: Stable

Structure (SMILES): C#CCN(C)[C@H](CF)CC(C)C
- pIC50 [36]: 6.88
- pIC50 [37]: < 5.70

Structure (SMILES): C#CCN(C)[C@H](CF)CC(=C)C
- pIC50 [36]: 6.18
- pIC50 [37]: < 5.70

Structure (SMILES): C#CCN(C)[C@H](CF)Cc1ccco1
- pIC50 [36]: 6.68
- pIC50 [37]: < 5.70
